Measured values reported in ChEMBL document CHEMBL4152227, “Targeting mitochondria: Esters of rhodamine B with triterpenoids are mitocanic triggers of apoptosis” (Eur J Med Chem, 2018).
The source made the active and inactive calls.

Assays:
[1] = system: FaDu; experiment: Cytotoxicity against human FADU cells after 96 hrs by SRB assay; format: functional, cell-based
How it was run: (§1)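 Sulforhodamine B colorimetric assay after 96 h of treatment. EC50 values in µM are averaged from three independent experiments, each run in triplicate, with a 95% confidence interval. The assay cut-off is 30 µM.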

[2] = system: A2780; experiment: Cytotoxicity against human A2780 cells after 96 hrs by SRB assay; format: functional, cell-based; conditions: A2780, 96 h; how it was run: as §1
[3] = system: HT-29; experiment: Cytotoxicity against human HT-29 cells after 96 hrs by SRB assay; format: functional, cell-based; conditions: HT-29, 96 h; how it was run: as §1
[4] = system: MCF7; experiment: Cytotoxicity against human MCF7 cells after 96 hrs by SRB assay; format: functional, cell-based; conditions: MCF7, 96 h; how it was run: as §1
[5] = system: NIH3T3; experiment: Cytotoxicity against mouse NIH/3T3 cells after 96 hrs by SRB assay; format: cell-based; conditions: NIH3T3, 96 h; how it was run: as §1
[6] = system: SW-1736; experiment: Cytotoxicity against human SW1736 cells after 96 hrs by SRB assay; format: functional, cell-based; conditions: SW-1736, 96 h; how it was run: as §1
[7] = Drug uptake in nucleus of human A2780 cells at 200 nM after 24 hrs by rhodamine 123 staining based fluorescence microscopy; format: ADME, subcellular; conditions: a2780, 24 h, 0.2 µM
How it was run: (§2)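 A2780 ovarian carcinoma cells were incubated 24 h with 200 nM compound, then double-stained with rhodamine 123 (mitochondria, green) and Hoechst 33342 (nuclei). Fluorescence microscopy localized the compound's own red fluorescence by overlay with the rhodamine 123 and Hoechst channels. Bright-field images were also taken.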

[8] = Drug uptake in mitochondria of human A2780 cells at 200 nM after 24 hrs by rhodamine 123 staining based fluorescence microscopy; format: ADME; conditions: a2780, 24 h, 0.2 µM; how it was run: as §2
[9] = system: A2780; experiment: Induction of apoptosis in human A2780 cells assessed as crescent-shaped nuclei at 200 nM after 24 hrs by Hoechst 33342 staining based fluorescence microscopy; format: functional, cell-based
[10] = system: A2780; experiment: Induction of apoptosis in human A2780 cells assessed as incipient membrane blebbing at 200 nM after 24 hrs; format: functional, cell-based

Row | Drug uptake [7] | Drug uptake [8] | SMILES | EC50 [1] [nM] | EC50 [2] [nM] | EC50 [3] [nM] | EC50 [4] [nM] | EC50 [5] [nM] | EC50 [6] [nM] | Activity [9] | Activity [10]
1 |  |  | CCN(CC)c1ccc2c(-c3ccccc3C(=O)O[C@H]3CC[C@]4(C)[C@H]5CC=C6[C@@H]7[C@@H](C)[C@H](C)CC[C@]7(C(=O)OC)CC[C@@]6(C)[C@]5(C)CC[C@H]4C3(C)C)c3ccc(=[N+](CC)CC)cc-3oc2c1 | 1960 | 1750 | 1850 | 1830 | 1840 | 1720 |  | 
2 |  |  | CCN(CC)c1ccc2c(-c3ccccc3C(=O)O[C@H]3CC[C@]4(C)[C@H]5C(=O)C=C6[C@@H]7C[C@@](C)(C(=O)OCc8ccccc8)CC[C@]7(C)CC[C@@]6(C)[C@]5(C)CC[C@H]4C3(C)C)c3ccc(=[N+](CC)CC)cc-3oc2c1 | 1540 | 900 | 1420 | 1470 | 1280 | 1130 |  | 
3 |  |  | CCN(CC)c1ccc2c(-c3ccccc3C(=O)O[C@H]3CC[C@]4(C)[C@H]5C(=O)C=C6[C@@H]7C[C@@](C)(C(=O)OC)CC[C@]7(C)CC[C@@]6(C)[C@]5(C)CC[C@H]4C3(C)C)c3ccc(=[N+](CC)CC)cc-3oc2c1 | 190 | 80 | 150 | 180 | 200 | 150 |  | 
4 |  |  | CCN(CC)c1ccc2c(-c3ccccc3C(=O)O[C@H]3CC[C@]4(C)[C@H]5CC=C6[C@@H]7CC(C)(C)CC[C@]7(C(=O)OC)CC[C@@]6(C)[C@]5(C)CC[C@H]4C3(C)C)c3ccc(=[N+](CC)CC)cc-3oc2c1 | 1990 | 1140 | 2750 | 2310 | 2630 | 1760 |  | 
5 |  |  | C=C(C)[C@@H]1CC[C@]2(C(=O)OC)CC[C@]3(C)[C@H](CC[C@@H]4[C@@]5(C)CC[C@H](OC(=O)c6ccccc6-c6c7ccc(=[N+](CC)CC)cc-7oc7cc(N(CC)CC)ccc67)C(C)(C)[C@@H]5CC[C@]43C)[C@H]12 | 1290 | 420 | 610 | 810 | 1770 | 740 |  | 
6 |  |  | C=C(C)[C@@H]1CC[C@]2(C(=O)NCc3ccccc3)CC[C@]3(C)[C@H](CC[C@@H]4[C@@]5(C)CC[C@H](OC(=O)c6ccccc6-c6c7ccc(=[N+](CC)CC)cc-7oc7cc(N(CC)CC)ccc67)C(C)(C)[C@@H]5CC[C@]43C)[C@H]12 | 540 | 310 | 530 | 470 | 540 | 450 |  | 
7 |  |  | CCN(CC)c1ccc2c(-c3ccccc3C(=O)O[C@H]3CC[C@]4(C)[C@H]5CC=C6[C@@H]7CC(C)(C)CC[C@]7(C(=O)OCc7ccccc7)CC[C@@]6(C)[C@]5(C)CC[C@H]4C3(C)C)c3ccc(=[N+](CC)CC)cc-3oc2c1 | 9120 | 3350 | 8900 | 9400 | 11200 | 9050 |  | 
8 |  |  | CCN(CC)c1ccc2c(-c3ccccc3C(=O)O[C@H]3CC[C@]4(C)[C@H]5CC=C6[C@@H]7[C@@H](C)[C@H](C)CC[C@]7(C(=O)OCc7ccccc7)CC[C@@]6(C)[C@]5(C)CC[C@H]4C3(C)C)c3ccc(=[N+](CC)CC)cc-3oc2c1 | 15800 | 10100 | 11400 | 13800 | 15400 | 12700 |  | 
9 |  |  | CCN(CC)c1ccc2c(-c3ccccc3C(=O)O[C@H]3CC[C@]4(C)[C@H]5CC=C6[C@@H]7[C@@H](C)[C@H](C)CC[C@]7(C(=O)NCc7ccccc7)CC[C@@]6(C)[C@]5(C)CC[C@H]4C3(C)C)c3ccc(=[N+](CC)CC)cc-3oc2c1 | 440 | 340 | 450 | 300 | 370 | 240 |  | 
10 |  |  | CCN(CC)c1ccc2c(-c3ccccc3C(=O)O[C@H]3CC[C@]4(C)[C@H]5CC=C6[C@@H]7CC(C)(C)CC[C@]7(C(=O)NCc7ccccc7)CC[C@@]6(C)[C@]5(C)CC[C@H]4C3(C)C)c3ccc(=[N+](CC)CC)cc-3oc2c1 | 500 | 320 | 460 | 360 | 400 | 270 |  | 
11 |  |  | C=C(C)[C@@H]1CC[C@]2(C(=O)OCc3ccccc3)CC[C@]3(C)[C@H](CC[C@@H]4[C@@]5(C)CC[C@H](OC(=O)c6ccccc6-c6c7ccc(=[N+](CC)CC)cc-7oc7cc(N(CC)CC)ccc67)C(C)(C)[C@@H]5CC[C@]43C)[C@H]12 | 7590 | 3360 | 5330 | 5050 | 8040 | 6430 |  | 
12 | Not Active | Active | CCN(CC)c1ccc2c(-c3ccccc3C(=O)O[C@H]3CC[C@]4(C)[C@H]5C(=O)C=C6[C@@H]7C[C@@](C)(C(=O)NCc8ccccc8)CC[C@]7(C)CC[C@@]6(C)[C@]5(C)CC[C@H]4C3(C)C)c3ccc(=[N+](CC)CC)cc-3oc2c1.[Cl-] | 60 | 20 | 60 | 40 | 80 | 40 | Active | Active
